Measured values taken from article PMC10132129 (RSC Advances, 2023).
Structures can show the parent of a compound that is named as a salt. Marks after values point to notes of the source that are not given here.

Key:
[1] = tested on: streptozotocin-induced diabetic male rats; test: Body weight and relative reproductive organ weight in diabetic rats; format: in vivo, albino rats; details: 5 mg kg^−1 b.w
Summary of the method: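 Male albino rats (190–200 g), fasted overnight, given STZ 55 mg kg−1 ip with 5% glucose to drink; FPG >250 mg dL−1 at 72 h defined diabetes. Body weight recorded weeks 0, 5, 9. Organs weighed post-mortem; relative weight = organ/body weight × 100.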

[2] = tested on: streptozotocin-induced diabetic male rats; test: Serum biochemical estimation in diabetic rats; format: in vivo, albino rats; details: for Fasting plasma glucose / Fasting plasma glucose % reduced / Serum insulin / Serum insulin % increased: 5 mg kg^−1 b.w
Summary of the method: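 STZ-diabetic male rats (55 mg kg−1 ip; FPG >250 mg dL−1) dosed orally 9 weeks in 0.5% Na-CMC; n = 6. Fasting retro-orbital blood taken under diethyl ether at weeks 0, 5, 9; serum spun 3500 rpm, 15 min. FPG by glucometer; ALT, AST, ALP, creatinine by commercial kits. Mean ± SD; one-way ANOVA with Tukey test.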

[3] = tested on: streptozotocin-induced diabetic male rats; test: Copulatory; format: in vivo, albino rats; details: 5 mg kg^−1 b.w; day 63
Summary of the method: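 STZ-diabetic males dosed orally for 9 weeks; tested on day 63. Females were ovariectomized and primed sc with 3-benzoyloxy-17b-estrol 48 h before and progesterone 500 μg 4 h before testing. Males adapted 10 min under dim red light, then paired 1:1. Mount, intromission and ejaculation latencies/frequencies and post-ejaculatory interval recorded; n = 6.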

[4] = tested on: streptozotocin-induced diabetic male rats; test: Mating test; format: in vivo, albino rats; details: 5 mg kg^−1 b.w
Summary of the method: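 In week 8, each treated diabetic male was housed 5 days with two virgin females. Daily vaginal smears checked for sperm. Sperm-positive females were kept 10 days, then euthanised (diethyl ether overdose) to count fetuses and corpora lutea. Mating success = females mated / females paired; male fertility = fetuses / corpora lutea.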

[5] = tested on: streptozotocin-induced diabetic male rats; test: Epididymal sperm characteristics; format: in vivo, albino rats; details: 5 mg kg^−1 b.w, 9 weeks
Summary of the method: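 After 9 weeks' oral dosing of STZ-diabetic rats, cauda epididymal semen was diluted with normal saline in a red-cell pipette (0.5 to 101 mark). Count in Neubauer chamber at ×40, expressed as million cells per mL. Viability by eosin–nigrosin mixed 1:1 for 5 min, ~200 cells scored; unstained cells counted as live. Smears air-dried for morphology; n = 6.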

[6] = tested on: streptozotocin-induced diabetic male rats; test: Histopathological examination of testes; format: in vivo, albino rats; details: 9 weeks
Summary of the method: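 Testes from 9-week-dosed diabetic rats fixed in 10% formalin, paraffin-embedded, cut at 5 μm and H&E-stained; examined at ×400. Tubule diameter and epithelial height measured on 20 near-circular seminiferous tubule cross-sections from three slides (lower, middle, upper testis). n = 6; mean ± SD.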

[7] = target: human PDE5A (Homo sapiens, UniProt O76074); test: In vitro PDE5 inhibitory activity; format: biochemical; details: read-out: % Inhibition of PDE5
[8] = ABTS^+· radical scavenging assay; format: biochemical; details: read-out: IC50 against ABTS^+· free radical
Summary of the method: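 Radical-scavenging assay: test compound at 25–100 μg mL−1 mixed with ABTS+· solution and incubated 37 °C, 6 min. Absorbance read at 750 nm against blank. Ascorbic acid was the standard. Triplicate runs; IC50 reported.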

[9] = 9 weeks treatment, vs diabetic control

CCCc1nn(C)c2c(=O)[nH]c(-c3cc(S(=O)(=O)N4CCN(C)CC4)ccc3OCC)nc12 [Sildenafil citrate]
Body weight ([1]; 9 weeks): 179.50 ± 5.05 g
Body weight % changed ([1]; 9 weeks): −10.32 ± 3.18%
Body weight ([1]; 0 week): 200.33 ± 6.68 g
Body weight ([1]; 5 weeks): 170.83 ± 6.79 g
Body weight % changed ([1]; 5 weeks): −14.69 ± 3.27%
Fasting plasma glucose ([2]; 9 weeks): 190.67 ± 5.79 mg/dL
Fasting plasma glucose % reduced ([2]; 9 weeks): 45.28 ± 2.37%
Serum insulin ([2]; 9 weeks): 6.82 ± 0.14 mIU L^−1
Serum insulin % increased ([2]; 9 weeks): 99.58 ± 9.18%
Fasting plasma glucose ([2]; 0 week): 348.67 ± 6.80^c mg dL^−1
Serum insulin ([2]; 0 week): 3.43 ± 021^c mIU L^−1
Fasting plasma glucose ([2]; 5 weeks): 219.17 ± 5.38 mg/dL
Fasting plasma glucose % reduced ([2]; 5 weeks): 37.12 ± 2.15%
Serum insulin ([2]; 5 weeks): 6.00 ± 0.29 mIU L^−1
Serum insulin % increased ([2]; 5 weeks): 75.37 ± 3.54%
Creatinine (Cr) level [2, 9]: remarkable reduction
Total bilirubin (TBIL) level [2, 9]: remarkable reduction
Total protein (TP) level [2, 9]: significant recovery
Urea (U) level [2, 9]: remarkable reduction
Ejaculatory latency [3]: 948.83 ± 32.29^a sec
Intromission frequency [3]: 8.20 ± 0.55^by no.
Intromission latency [3]: 805.33 ± 23.84^bx sec
Mount frequency [3]: 578.50 ± 38.01^cy sec
Mount latency [3]: 539.67 ± 27.06^x sec
Post ejaculatory interval [3]: 1311.67 ± 95.19 s
Male fertility [4]: 83.85 ± 3.98^z %
Mating success [4]: 83.34%
No. of corpora lutea/rat [4]: 12.40 ± 0.52
No. of fetuses/rat [4]: 10.40 ± 0.70^z
No. of females mated ([4]; of 12 females paired): 10
No. of females pregnant ([4]; of 12 females paired): 10
Detached head from sperm [5]: 9.67 ± 2.73^z %
Sperm abnormalities [5]: 9.83 ± 0.75^ay %
Sperm count [5]: 56.69 ± 1.37 million cells per mL
Sperm count % reduced [5]: 24.24 ± 3.66%
Sperm motility [5]: 68.67 ± 3.14^by %
Sperm viability [5]: 68.17 ± 2.56^cz %
Height of seminiferous epithelium ([6]; 5 mg kg^−1 b.w): 70.60 ± 3.10^z μm
Mean seminiferous tubule diameter ([6]; 5 mg kg^−1 b.w): 217.00 ± 15.14^y μm
Mean Johnson's score ([6]; 5 mg kg^−1 b.w, range 1–10): 9.30 ± 0.48^z
Testicular histology (H&E) ([6]; oral treatment): marked development in the testicular structure
inhibition at 2.5 µg/mL [7]: 48.1 ± 1.48%
inhibition at 5 µg/mL [7]: 67.8 ± 1.21%
inhibition at 7.5 µg/mL [7]: 84.1 ± 0.86%
inhibition at 10 µg/mL [7]: 97.3 ± 1.64%

O=C1O[C@H]([C@@H](O)CO)C(O)=C1O [ascorbic acid]
IC50 [8]: 169 ± 12.9 µM
